Paper PMC11375723 (ACS Omega, 2024)

Experiments:
Type in all cases: cell-based, human
[1] = test system: HT-1080 fibrosarcoma cells; assay: Resazurin antiproliferative microtiter assay, HT-1080; details: read-out: IC50, μM (± SEM), HT-1080, 48 h drug exposure
In short: (§1)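 Human cells at 37 °C, 5% CO2, with 10% cosmic calf serum in DMEM/F12 (A549), DMEM (MDA-MB-231, HFF) or EMEM (HT-1080, MRC-5). Plated 5,000 cells/180 µL and left 24 h to adhere. Test compound 0.1–100 µM, quadruplicate, 2–3 repeats, 48 h. Then 0.1% resazurin; fluorescence ex 530/em 590 after 24–48 h.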

[2] = test system: MDA-MB-231 breast carcinoma cells; assay: Resazurin antiproliferative microtiter assay, MDA-MB-231; details: read-out: IC50, μM (± SEM), MDA-MB-231, 48 h drug exposure
In short: as §1

[3] = test system: A549 lung carcinoma cells; assay: Resazurin antiproliferative microtiter assay, A549; details: read-out: IC50, μM (± SEM), A549, 48 h drug exposure
In short: as §1

IC50 [1] [µM]	Molecule	IC50 [2] [µM]	IC50 [3] [µM]
< 1	Pyrrolidine-2-(4-methoxyphenyl)diazothioformamide – Cu(l)I [Compound 4b]	–	–
< 1	Piperidine-2-(4-methoxyphenyl)diazothioformamide – Cu(l)Br [Compound 5c]	–	–

Molecule	IC50 [1] [µM]	IC50 [2] [µM]	IC50 [3] [µM]
N.N.[Cl][Pt][Cl] [Cisplatin]	17.5	48.6	19
